Data reported in ChEMBL document CHEMBL1146487, “New cytotoxic clerodane diterpenoids from the leaves and twigs of Casearia membranacea” (J Nat Prod, 2004).

Assays:
PC-3 = experiment: Cytotoxicity against human PC3 cells after 48 hrs by SRB assay; type: functional, cell-based; settings: PC-3, 48 h
How it was run: (§1)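 Cells seeded in RPMI 1640 with 5% FBS at 37 °C, 5% CO2. A time-zero plate set fixed with TCA at 24 h. Drug added, then 48 h further incubation. Cold-TCA fixation, 0.4% w/v SRB in 1% acetic acid for 10 min, acetic acid washes, dye dissolved in 10 mM Tris base, A515 read. IC50 = concentration giving 50% absorbance reduction versus untreated cells.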

[1] = Cytotoxicity against human Hep3B cells after 48 hrs by SRB assay; type: functional, cell-based, Hep 3B2; how it was run: as §1

C=CC(=C)CC[C@]1(C)[C@H]2C[C@H](OC(=O)C(C)CC)C=C3[C@H](OC(C)=O)O[C@H](OC(C)=O)[C@@]32[C@H](OC(=O)c2cccnc2)C[C@@H]1C (stereo not given in full)
IC50 (PC-3): 13000 nM
IC50 [1]: 10800 nM

C=CC(=C)CC[C@]1(C)[C@H]2C[C@H](OC(=O)C(C)CC)C=C3[C@H](OC(C)=O)O[C@H](OC(C)=O)[C@@]32[C@H](O)C[C@@H]1C (relative stereo)
IC50 (PC-3): 1800 nM
IC50 [1]: 2400 nM

C=CC(=C)CC[C@]1(C)[C@H]2C[C@H](OC(=O)C(C)CC)C=C3[C@H](OC(=O)CCC)O[C@H](OC(C)=O)[C@@]32[C@H](OC(C)=O)[C@H](OC(C)=O)[C@@H]1C (stereo not given in full)
IC50 (PC-3): 12800 nM
IC50 [1]: 16800 nM

C=CC(=C)CC[C@]1(C)[C@H]2C[C@H](OC(=O)C(C)CC)C=C3[C@H](OC(=O)CCC)O[C@H](OC(C)=O)[C@@]32[C@H](O)C[C@@H]1C (relative stereo) [CASEAMEMBRIN A]
IC50 (PC-3): 1500 nM
IC50 [1]: 2300 nM

C=CC(=C)CC[C@]1(C)[C@H]2C[C@@H](OC(=O)C(C)CC)C=C3[C@H](OC(C)=O)O[C@H](OC(C)=O)[C@@]32[C@H](O)C[C@@H]1C (relative stereo) [CASEAMEMBRIN E]
IC50 (PC-3): 2900 nM
IC50 [1]: 2600 nM

C=CC(=C)CC[C@]1(C)[C@H]2C[C@H](OC(=O)C(C)CC)C=C3[C@H](OC(=O)CCC)O[C@H](OC(C)=O)[C@@]32[C@H](O)[C@H](O)[C@@H]1C (relative stereo) [CASEAMEMBRIN C]
IC50 (PC-3): 600 nM
IC50 [1]: 800 nM

C=CC(=C)CC[C@]1(C)[C@H]2C[C@H](OC(=O)C(C)CC)C=C3[C@H](OC(=O)CCC)O[C@H](OC(C)=O)[C@@]32[C@H](O)[C@H](OC(C)=O)[C@@H]1C (relative stereo) [CASEAMEMBRIN D]
IC50 (PC-3): 2400 nM
IC50 [1]: 1900 nM

C=CC(=C)CC[C@]1(C)[C@H]2C[C@H](OC(=O)C(C)CC)C=C3[C@H](OC)O[C@H](OC(C)=O)[C@@]32[C@H](O)C[C@@H]1C (relative stereo) [CASEAMEMBRIN B]
IC50 (PC-3): 22200 nM
IC50 [1]: 18000 nM

CC(=O)O[C@H]1C(=O)[C@@]2(C)[C@H]([C@H](OC(=O)c3ccccc3)[C@]3(O)C[C@H](OC(=O)[C@H](O)[C@@H](NC(=O)c4ccccc4)c4ccccc4)C(C)=C1C3(C)C)[C@]1(OC(C)=O)CO[C@@H]1C[C@@H]2O [PACLITAXEL]
IC50 (PC-3): 16 nM
IC50 [1]: 31 nM

C=CC(=C)CC[C@]1(C)[C@H]2C[C@H](OC(=O)C(C)CC)C=C(C=O)[C@@]2(C=O)[C@H](O)C[C@@H]1C (relative stereo) [CASEAMEMBRIN F]
IC50 (PC-3): 3000 nM
IC50 [1]: 14700 nM
